A word on the IC50: it is the concentration needed to halve the response being measured.

The source of these data is ChEMBL document CHEMBL4706643 (J Med Chem, 2021).

A short description of data set [1]: Intrinsic clearance in rat liver microsomes at 1 uM preincubated for 5 mins followed by NADPH addition and measured upto 60 mins by LC-MS analysis. The settings on record: time 65 min, read-out: CLH. It counts as ADME, Microsome. A general note: Microsomes from liver hold many membrane-bound enzymes, among them those of drug oxidation.
The next data set has as its system Hepatitis B virus. Put plainly: Antiviral activity against HBV infected in human HepG2-NTCP cells assessed as reduction in HBeAg secretion cells inoculated with virus for 4 hrs at room temperature and 37 degree C for 24 hrs followed inoculum changed with PMM medium for every 2 days until day 5 post infection by ELISA. It counts as functional, organism-based. In general terms: An ELISA detects its analyte on a solid surface through an enzyme-linked reagent.

A short description of data set [2]: Intrinsic clearance in mouse liver microsomes at 1 uM preincubated for 5 mins followed by NADPH addition and measured upto 60 mins by LC-MS analysis. It counts as ADME, Microsome. The settings on record: read-out: CLH. In outline:
(§1)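 Human or mouse liver microsomes, final 1 mg/mL in 0.05 M phosphate buffer pH 7.4; compound final 1 μM, preincubated 37 °C 5 min, started with 1 mM NADPH; sampled at 0, 5, 15, 30, 60 min, methanol quench, −20 °C 1 h, centrifuged, supernatant by LC–MS.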

A short description of data set [3]: Intrinsic clearance in human liver microsomes at 1 uM preincubated for 5 mins followed by NADPH addition and measured upto 60 mins by LC-MS analysis. The settings on record: read-out: CLH. The data set is classed as ADME, Microsome. The gist of the method: as §1
In data set [4] the target is T1, Hepatic sodium/bile acid cotransporter (Homo sapiens, UniProt Q14973).
T1 sequence (Q14973 whole entry): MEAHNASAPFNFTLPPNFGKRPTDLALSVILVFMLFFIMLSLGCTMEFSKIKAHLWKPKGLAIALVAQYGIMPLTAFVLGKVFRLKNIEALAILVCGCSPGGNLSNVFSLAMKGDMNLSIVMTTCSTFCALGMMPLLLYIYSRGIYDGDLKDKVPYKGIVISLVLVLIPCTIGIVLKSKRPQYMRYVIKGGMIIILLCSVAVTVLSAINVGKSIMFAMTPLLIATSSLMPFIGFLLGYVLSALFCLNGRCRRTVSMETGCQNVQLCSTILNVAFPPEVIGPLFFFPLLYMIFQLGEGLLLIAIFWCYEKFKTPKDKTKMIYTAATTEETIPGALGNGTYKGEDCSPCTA
Put plainly: Inhibition of human NTCP expressed in human HepG2 cells assessed as decrease in NTCP surface expression at 2 uM incubated for 2 hrs by DAPI staining based analysis. The data set is classed as cell-based. Conditions: hepg2, 2 h; call rule not given here. The gist of the method: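 HepG2-NTCP cells treated 2 h with DMSO, compound or TLCA at 2 μM, then immunostained for NTCP to assess cell-surface distribution.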

Bounds are passed on as bounds.

`CCCCc1ccc(S[C@H]2C[C@@H](C)[C@H]([C@H]3C(=O)N[C@@H](CC)C(=O)N(C)CC(=O)N(C)[C@@H](CC(C)C)C(=O)N[C@@H](C(C)C)C(=O)N(C)[C@@H](CC(C)C)C(=O)N[C@@H](C)C(=O)N[C@H](C)C(=O)N(C)[C@@H](CC(C)C)C(=O)N(C)[C@@H](CC(C)C)C(=O)N(C)[C@@H](C(C)C)C(=O)N3C)O2)cc1`: the microsomal CLint at 1 µM in data set [1] turned out to be 4 µL/min/mg; in data set [2] it was 2.5 µL/min/mg; in data set [3] it was 6.1 µL/min/mg. For the same compound, the IC50 with Hepatitis B virus stood at 262 nM.
Turning to `CC[C@@H]1NC(=O)[C@H]([C@@H]2O[C@H](Sc3cccc(OCc4ccccc4)c3)C[C@H]2C)N(C)C(=O)[C@H](C(C)C)N(C)C(=O)[C@H](CC(C)C)N(C)C(=O)[C@H](CC(C)C)N(C)C(=O)[C@@H](C)NC(=O)[C@H](C)NC(=O)[C@H](CC(C)C)N(C)C(=O)[C@H](C(C)C)NC(=O)[C@H](CC(C)C)N(C)C(=O)CN(C)C1=O`, the microsomal CLint at 1 µM in data set [1] came to 3 µL/min/mg; in data set [2], 2.1 µL/min/mg; in data set [3] it was 7.7 µL/min/mg.
In the case of `CCOc1cccc(S[C@H]2C[C@@H](C)[C@H]([C@H]3C(=O)N[C@@H](CC)C(=O)N(C)CC(=O)N(C)[C@@H](CC(C)C)C(=O)N[C@@H](C(C)C)C(=O)N(C)[C@@H](CC(C)C)C(=O)N[C@@H](C)C(=O)N[C@H](C)C(=O)N(C)[C@@H](CC(C)C)C(=O)N(C)[C@@H](CC(C)C)C(=O)N(C)[C@@H](C(C)C)C(=O)N3C)O2)c1`, the microsomal CLint at 1 µM in data set [1] was found to be 2.3 µL/min/mg; in data set [2], 4 µL/min/mg; in data set [3], 18.5 µL/min/mg. The IC50 in the data set with Hepatitis B virus worked out at 181 nM.
As to `CC[C@@H]1NC(=O)[C@H]([C@@H]2O[C@@H](Sc3ccc(Cl)c(OC)c3)C[C@H]2C)N(C)C(=O)[C@H](C(C)C)N(C)C(=O)[C@H](CC(C)C)N(C)C(=O)[C@H](CC(C)C)N(C)C(=O)[C@@H](C)NC(=O)[C@H](C)NC(=O)[C@H](CC(C)C)N(C)C(=O)[C@H](C(C)C)NC(=O)[C@H](CC(C)C)N(C)C(=O)CN(C)C1=O`, the microsomal CLint at 1 µM is 2 µL/min/mg in data set [1], 3.3 µL/min/mg in data set [2] and 14.8 µL/min/mg in data set [3]. Moreover, the IC50 with Hepatitis B virus is 101 nM.
`CC[C@@H]1NC(=O)[C@H]([C@@H]2O[C@@H](Sc3cccc(OCc4ccc(F)cc4C)c3)C[C@H]2C)N(C)C(=O)[C@H](C(C)C)N(C)C(=O)[C@H](CC(C)C)N(C)C(=O)[C@H](CC(C)C)N(C)C(=O)[C@@H](C)NC(=O)[C@H](C)NC(=O)[C@H](CC(C)C)N(C)C(=O)[C@H](C(C)C)NC(=O)[C@H](CC(C)C)N(C)C(=O)CN(C)C1=O`: the microsomal CLint at 1 µM in data set [1] is 0.8 µL/min/mg; in data set [2], 7.1 µL/min/mg. For the same compound, the IC50 with Hepatitis B virus worked out at 122 nM.
For `CC[C@@H]1NC(=O)[C@H]([C@@H]2O[C@@H](Sc3cc(Cl)cc(OC)c3)C[C@H]2C)N(C)C(=O)[C@H](C(C)C)N(C)C(=O)[C@H](CC(C)C)N(C)C(=O)[C@H](CC(C)C)N(C)C(=O)[C@@H](C)NC(=O)[C@H](C)NC(=O)[C@H](CC(C)C)N(C)C(=O)[C@H](C(C)C)NC(=O)[C@H](CC(C)C)N(C)C(=O)CN(C)C1=O`, the IC50 with Hepatitis B virus was found to be 116 nM. In addition, the microsomal CLint at 1 µM in data set [2] amounted to 2.2 µL/min/mg; in data set [3], 4.2 µL/min/mg.
Take `CC[C@@H]1NC(=O)[C@H]([C@@H]2O[C@@H](Sc3cccc(NCc4ccccc4)c3)C[C@H]2C)N(C)C(=O)[C@H](C(C)C)N(C)C(=O)[C@H](CC(C)C)N(C)C(=O)[C@H](CC(C)C)N(C)C(=O)[C@@H](C)NC(=O)[C@H](C)NC(=O)[C@H](CC(C)C)N(C)C(=O)[C@H](C(C)C)NC(=O)[C@H](CC(C)C)N(C)C(=O)CN(C)C1=O`: the results for the microsomal CLint at 1 µM in data set [1], in data set [2] and in data set [3] were 1.4 µL/min/mg, 2.1 µL/min/mg and 6.1 µL/min/mg, respectively. In addition, in the data set on Hepatitis B virus, the IC50 came to 171 nM.
For `CC[C@@H]1NC(=O)[C@H]([C@@H]2O[C@@H](Sc3cc(OC)cc(OC)c3)C[C@H]2C)N(C)C(=O)[C@H](C(C)C)N(C)C(=O)[C@H](CC(C)C)N(C)C(=O)[C@H](CC(C)C)N(C)C(=O)[C@@H](C)NC(=O)[C@H](C)NC(=O)[C@H](CC(C)C)N(C)C(=O)[C@H](C(C)C)NC(=O)[C@H](CC(C)C)N(C)C(=O)CN(C)C1=O`, the results for the microsomal CLint at 1 µM in data set [1], in data set [2] and in data set [3] were 0.7 µL/min/mg, 5.5 µL/min/mg and 10.2 µL/min/mg, respectively. Also, the IC50 with Hepatitis B virus was found to be 117 nM.
As to `CC[C@@H]1NC(=O)[C@H]([C@@H]2O[C@@H](Sc3cccc(OCc4ccc(F)cc4)c3)C[C@H]2C)N(C)C(=O)[C@H](C(C)C)N(C)C(=O)[C@H](CC(C)C)N(C)C(=O)[C@H](CC(C)C)N(C)C(=O)[C@@H](C)NC(=O)[C@H](C)NC(=O)[C@H](CC(C)C)N(C)C(=O)[C@H](C(C)C)NC(=O)[C@H](CC(C)C)N(C)C(=O)CN(C)C1=O`, the microsomal CLint at 1 µM in data set [1] stood at 2 µL/min/mg; in data set [2] it was 0.3 µL/min/mg; in data set [3] it was 7.7 µL/min/mg. In the data set with Hepatitis B virus, the IC50 came out at 206 nM.
Regarding `C[C@H](CCC(=O)NCCS(=O)(=O)O)[C@H]1CC[C@H]2[C@@H]3CC[C@@H]4C[C@H](O)CC[C@]4(C)[C@H]3CC[C@]12C` [TAUROLITHOCHOLIC ACID], in data set [4], the “inhibition (INH)” value is listed as “Active”.
As for `CC[C@@H]1NC(=O)[C@H]([C@@H]2OC(C(C)C)C[C@H]2C)N(C)C(=O)[C@H](C(C)C)N(C)C(=O)[C@H](CC(C)C)N(C)C(=O)[C@H](CC(C)C)N(C)C(=O)[C@@H](C)NC(=O)[C@H](C)NC(=O)[C@H](CC(C)C)N(C)C(=O)[C@H](C(C)C)NC(=O)[C@H](CC(C)C)N(C)C(=O)CN(C)C1=O` (stereo not given in full), in the data set on Hepatitis B virus, the IC50 is above 10000 nM.
